According to the EternaBench riboswitch data:

System: MS2 coat protein
Experiment: apparent Kd, MS2 coat protein; higher = weaker binding; RNA-MaP array; FMN 200 µM where present
Summary of the method: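 Stalled E. coli RNA polymerase transcribed each design on Illumina sequencing-chip clusters. The clusters were titrated with SNAP-549-labelled MS2 coat protein, starting at 0.7 or 1.5 nM and doubling up to 3 µM, first without ligand and then with constant ligand, in 100 mM Tris-HCl pH 7.5, 80 mM KCl, 4 mM MgCl2, BSA, DTT, yeast tRNA and Tween-20. Green signal was normalised to red-channel RNA signal and to the control-cluster median Fmax. The apparent Kd is the median of filtered binding-curve fits made for each cluster.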

[1] = designed as: OFF switch for flavin mononucleotide, no ligand
[2] = ligand present: flavin mononucleotide, designed as: OFF switch for flavin mononucleotide
[3] = designed as: ON switch for flavin mononucleotide, no ligand
[4] = ligand present: flavin mononucleotide, designed as: ON switch for flavin mononucleotide

Sequence	apparent Kd [1]	apparent Kd [2]	apparent Kd [3]	apparent Kd [4]
GUGAAACAUGAGGAUCACCCAUGUGAGGAUAUGUUUUAGUACUGCUGACAGUACAUCUAUAGAAGGCACAAUGG	34.8 nM	54.8 nM	–	–
GAUGACAUGAGGAUCACCCAUGUGAUGGUUUGAGGUGGUUACAGAAGGGACGUAUAGUGGUGUGGUCAGGAUAUGUAGAAUCUU	–	–	157 nM	42.1 nM
AGUAUGCGAGGAUAUACAUGAGGAUCACCCAUGUGAGAGAUAAAAGUGAGAAAGACAAGUAGAAGGCGCGUACA	61.9 nM	451 nM	–	–
AGGAGAAAUGUAGGAUAUGGGCAUAUAUAUGGGCAAAGCGCAUAUAUAUGCCCAGAAGGACAUGAGGAUCACCCAUGUUUCCCU	12.5 nM	13.6 nM	–	–
AGGGAACAUGAGGAUCACCCAUGUGAGGAUAUACAAAAGAAAAGAAAAGAAAGAAGAAGUAGAAGGUACAAGAA	28.2 nM	35.5 nM	–	–
UUUUAACAUGAGGAUCACCCAUGUGAGGAUAUCGAAAUUUAUAUUAAUAUUAUUUAUUCGAGAAGGCACAUUUU	120 nM	145 nM	–	–
CAGAACGUCUGAUGAGACCCGCGGCAGGAUAUGCCUGACGUGGACAUGAGGAUCACCCAUGUAAGGCAGAAGGGCCGUUCAGUG	23 nM	95.5 nM	–	–
AGAUUCAUGGCCCGUUCGGGCUCACAUGAGGAUCACCCAUGUGAGGAUAUGAUAUACCUGAUUUAUCAGAAGGCGCAUGCGAAA	7.22 nM	10.3 nM	–	–
UGGUACUAGGGAGGAUAUGGGAAGAUACAUGAGGAUCACCCAUGUUUAACAAUGCCGAGAGGCAACUAGAAGGCCCUAGUACCU	–	–	227 nM	15.5 nM
UUACAUACAAAGUUACAUGAGGAUCACCCAUGUUUAUUGGGAAGAAGGGUAACAGUAUUACAUAUAUAGGAUAUUUCACAAUUG	–	–	333 nM	181 nM
UGUAAAAUUGAUCCUGCAAGUACAUGAGGAUCACCCAUGUGCUAGGAUAUCGCGCAGCUAAAGUCCGAGAAGGAGCACAAUGUA	32.3 nM	95.6 nM	–	–
GCCAUCACGUGAGGAUAUGCUCCCGUUUCGGGAGCAGAAGGCAUGUCAUAAGACAUGAGGAUCACCCAUGUAGAUAAGAUGGCA	–	–	236 nM	12.4 nM
AGCUACGUUUCGUAGCAGUGUCAUCGAGAAGGCCUUAUUACAUGAGGAUCACCCAUGUGGACAUGGGAGGAUAUCGAUGAUACA	–	–	61.3 nM	8.06 nM
AAAAAGCGAGGAUAUACAUGAGGAUCACCCAUGUCAAACGGUAAGACCGCAGGAAACAGUAGAAGGCGCAAAAA	64.3 nM	89.6 nM	–	–
AAAAAACAUGAGGAUCACCCAUGUGAGGAUAUGAUGCGAAUAAAGAAAGAAGAAAGCAUCAGAAGGCACACCUA	50.1 nM	83.9 nM	–	–
GCAGACUUGCUGAAGGUGUUCCACAUGAGGAUCACCCAUGUCAAGGAUAUAACGCGUCCGGCCCGUUAGAAGGUGACAGUUUGC	368 nM	229 nM	–	–
AAUUCGUGUCGAGGAUAUAUUAUAUGACAACAAACACAUACAUGAGGAUCACCCAUGUCCCAUGUAUAGAAGGCGAUGUGUGUG	–	–	260 nM	228 nM
AGUUGUUCAGGAUAUGGUGUGUUAUACAUGAGGAUCACCCAUGUGGGUCCUGGUUUGGCCUCAGAAGGGAAUGUUA	476 nM	449 nM	–	–
AAUUAUUUACAGAAGGAGUAUGAUAAUGUUUUACUAGGAUAUGUAUACAUGAGGAUCACCCAUGUUAUUGUAGGUUUUUUAUGU	12.7 nM	9.65 nM	–	–
GAGCCCGAUGAGAAGGGUUACAUGAGGAUCACCCAUGUCGACCUUGGCGUAACAGGAUAUCAUCGAGCUCUGUGCGUUGACCCA	25.5 nM	132 nM	–	–
AUCAACUCGUCAGGAUAUACGUCACUGCGUCAGCAGUGUGGUAAGAUCACAUGAGGAUCACCCAUGUAGAAGGGACGAGCUGAU	12.5 nM	269 nM	–	–
UUUACGUGAGGAUAUGCGAAUAGAACGUAAGACAUACAGACGCAGAAGGCACAUGAGGAUCACCCAUGUGAACC	20.5 nM	41.4 nM	–	–
CCAUUUACUGAGGAUAUUGCAUCACCCGACUGAUAAGAAGGCAGAACAUGAGGAUCACCCAUGUGGGUACUCAC	73.7 nM	105 nM	–	–
AGAUAUAACUCAGGAUAUCAGCAUGGGUAGAUCACAUGAGGAUCACCCAUGUGCAUGUCCCGGCAUGAGAAGGGAGUAACGCAA	–	–	43.2 nM	52.2 nM

Sequence	apparent Kd [1]	apparent Kd [2]	apparent Kd [3]	apparent Kd [4]
UUACUAUUGGAGAAGGCUCAAUAAUAUAUAAAGGGAGGAUAUCCAACAUGAGGAUCACCCAUGUUUCACCCAUAUGAGGAUCAC	13.1 nM	12.5 nM	–	–
ACAAGACAUGAGGAUCACCCAUGUGAGGAUAUGCUCGGAUGACAUGACGUUAGCUAACGCAGAAGGCACAAUAA	55.8 nM	56 nM	–	–
AAUUUACAUGAGGAUCACCCAUGUGAGGAUAUAUAUAUAUGCUUGUUAUUGCGUGUGUGUAGAAGGCGCGUGAU	21.1 nM	21 nM	–	–
CCUUAAAUUGUAAGGAUAUUAAAGCUGCUGAGUUAUAAGAAGGUACAUGAGGAUCACCCAUGUUCGGCAGGGUC	17.8 nM	18.4 nM	–	–
UUGCUACAUGAGGAUCACCCAUGUCAGGAUAUAGUGUAUAGCGUGGAAGCUCUGUCGAUUAGAAGGGACUGUCU	23.7 nM	25.2 nM	–	–
GAAAUACAUGAGGAUCACCCAUGUGAGGAUAUGCUAUGGAAAUAAAAAAUAAAACAUAGCAGAAGGUACAAAAG	71.5 nM	106 nM	–	–
GUUUCUAUAUGUUUUAUUUAACAGUCAGAAGGUGAUAAUACGACAUGAGGAUCACCCAUGUAAUUCAAGGAUAUGAUAUUAAUC	–	–	62.7 nM	27.7 nM
AUAUGAUAGAUAGGAUAUACUAUGGUUGAAGAAGUAGAAGGAUCAAUUGGGAAAUGUACAUGAGGAUCACCCAUGUUAUGGGUU	–	–	943 nM	493 nM
AGGUAAACCACAGGAUAUGGCUAGUAUAACUAGCCAGAAGGGUGGUCGAAACCAUGUAAAUACAUGAGGAUCACCCAUGUGUCC	–	–	400 nM	131 nM
AGCUACGUUUCGUAGCAGCUAGGUGAGGAUAUCCACUCUACAUGAGGAUCACCCAUGUUAACAUGGGAGAAGGCGCCUAGAAAG	–	–	104 nM	11.8 nM
GGCGAGUAAGGAUAUUUUAACCUACAGACGAGUGAUGGUUAAGAGAAGGUACAUGAGGAUCACCCAUGUCAUCC	16.2 nM	19.8 nM	–	–
AGUCAUACAGGAUAUACAUGAGGAUCACCCAUGUAAAUCCUAAAAAGAAAAUCCUCAUGUAGAAGGGUAUGACA	13.6 nM	9.24 nM	–	–
GGAGCACAUCAAUACAUGAGGAUCACCCAUGUCGAAUGAUAUGAGGAUAUGCAUCGGAAAACGAUGUAGAAGGCAUAGUGCUCC	–	–	15.6 nM	6.27 nM
UGGCGCAUGUGAGGAUAUAAUGGGUAGUAACUAUUAGAAGGUACAUGAGGAUCACCCAUGUACUUGGGUUUAUCAGGAACUCCU	7.02 nM	6.7 nM	–	–
AGAAAACAUGAGGAUCACCCAUGUGAGGAUAUCGAUGUCCAAAAAAAAGUGCGGGACUCGAGAAGGCACUUGGA	28.6 nM	37.6 nM	–	–
UGUUGUAUUACAGGAUAUCUAUGAUUUUUAUUAAGAGAAGGGUAUUCACAUGAGGAUCACCCAUGUAUAUACGAGGAAGUUGUG	–	–	35.2 nM	36 nM
GGGUACAUCGGAGGAUAUCAUGUAAAUACAUGAGGAUCACCCAUGUCGAUGGAGACGUCGGAGAUUGAGAAGGCCGAUGUACCG	–	–	91 nM	7.8 nM
UGGUGUGAAUAGGAUAUGAACUCUGCCAGGAUAUCAGAAGGGUUUACAUGAGGAUCACCCAUGUCAUCCACUGC	18.8 nM	18.9 nM	–	–
AGUUACAUGUAAGGAUAUACUAGCGAUAAGCUAGUAGAAGGUACUGUCUAUUGUAUCACUAUUAUACAUGAGGAUCACCCAUGU	–	–	7.56 nM	6.36 nM
AAAGAACUAGGAUAUACAUGAGGAUCACCCAUGUGCAGCUUAACGGCUCACACCUUAUGUAGAAGGAGUGACCG	16 nM	19.3 nM	–	–
UCUUUCUUUGUGAGGAUAUGCCCAAAUAAAAGCGGGCAGAAGGCACAUGAGGAUCACCCAUGUUCUGCGGUUUU	54.5 nM	486 nM	–	–
GAGAGAGGGUGAGGAUAUUUAGUGAUAAUGAUAAGAGAAGGCACAGACAUGAGGAUCACCCAUGUGGGAAUAAUCCAGAGAGAG	–	–	298 nM	290 nM
AAUCACAUGAGGAUCACCCAUGUGCCAGAAGGCACAAAUCUGCCUGGUGCGCCCGGGCUUCUCUGUGAGGAUAUGGAAAAGAAG	–	–	309 nM	76 nM
ACAUGUCGUGAGAAGGACGGCGUGCAUAGCGCCGUAGGAUAUCAAGACAUGAGGAUCACCCAUGUACGCGUGUCCCGCCGUGCU	38.7 nM	303 nM	–	–
